Measurements taken from ChEMBL document CHEMBL1153733, “Imidazole derivatives as possible microbicides with dual protection” (Eur J Med Chem, 2010).
Converted amounts (≈) assume the structure as drawn.

Key:
[1] = test system: HeLa; test: Cytotoxicity against human HeLa cells at 200 ug/ml after 24 hrs by MTT assay; type: cell-based
How it was run: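 HeLa cells seeded at 5.0 × 10⁴ per well in DMEM with 10% FCS, 24 h at 37 °C in 5% CO₂; medium replaced with fresh medium containing test dilutions, 10% DMSO vehicle in control wells. After a further 24 h, MTT added; formazan dissolved in DMSO, OD read at 540 nm. Mean ± SE of 3 estimations.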

[2] = test system: Candida albicans; test: Antifungal activity against Candida albicans after 48 hrs by broth microdilution technique; type: functional
How it was run: (§1)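 Broth microdilution MIC per NCCLS guidelines in RPMI 1640 buffered with MOPS; starting inoculum of test culture 1–5 × 10³ CFU/mL.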

[3] = test system: Trichophyton mentagrophytes; test: Antifungal activity against Trichophyton mentagrophytes after 48 hrs by broth microdilution technique; type: functional; how it was run: as §1
[4] = test system: Candida parapsilosis; test: Antifungal activity against Candida parapsilosis after 48 hrs by broth microdilution technique; type: functional; conditions: Lodderomyces parapsilosis; how it was run: as §1
[5] = test system: Cryptococcus neoformans; test: Antifungal activity against Cryptococcus neoformans after 48 hrs by broth microdilution technique; type: functional; how it was run: as §1
[6] = test system: Trichomonas vaginalis; test: Antitrichomonal activity against Trichomonas vaginalis after 48 hrs by trypan blue exclusion assay; type: functional
How it was run: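 Trophozoites in TYM medium; stock solutions serially diluted in TYM to concentrations up to 0.1 mg/mL, DMSO/TYM as vehicle control. Parasites added, incubated anaerobically at 37 °C, viability checked by trypan blue exclusion under microscope (200×) from 3 to 48 h. MIC = lowest concentration with all cells dead at 48 h. Metronidazole reference; run three times.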

[7] = test system: Spermatozoa; test: Sperimcidal activity against human spermatozoa assessed as sperm motility at 1 % drug solution%; type: functional
How it was run: (§2)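 Drop of sperm–compound mixture placed on slide under cover glass, examined by phase contrast microscopy in five fields; percentage of motile spermatozoa scored visually within 30–40 s. N-9 as reference control; some compounds tested as D-(-)-tartrate salts.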

[8] = test system: Sporothrix schenckii; test: Antifungal activity against Sporothrix schenckii after 48 hrs by broth microdilution technique; type: functional; how it was run: as §1
[9] = test system: Aspergillus fumigatus; test: Antifungal activity against Aspergillus fumigatus after 48 hrs by broth microdilution technique; type: functional; how it was run: as §1
[10] = test system: Spermatozoa; test: Sperimcidal activity against human spermatozoa assessed as sperm immobilization at 1 % drug solution%; type: functional; how it was run: as §2

| SMILES | Activity [1] | MIC [2] | MIC [3] | MIC [4] | MIC [5] | MIC [6] | Activity [7] | MIC [8] | MIC [9] | Activity [10] |
| --- | --- | --- | --- | --- | --- | --- | --- | --- | --- | --- |
| Cc1ncc([N+](=O)[O-])n1CCOC(=O)CCN1CCN(c2ccc(F)cc2)CC1 | Non-toxic | > 50 µg/mL | 50 µg/mL (≈ 123 µM) | > 50 µg/mL | > 50 µg/mL | 1.54 µM (≈ 0.624 µg/mL) | 88.24% | > 50 µg/mL | > 50 µg/mL |  |
| Cc1ncc([N+](=O)[O-])n1CCOS(C)(=O)=O |  | > 50 µg/mL | > 50 µg/mL | > 50 µg/mL | > 50 µg/mL | 5.02 µM (≈ 1.25 µg/mL) | 94.12% | 50 µg/mL (≈ 201 µM) | > 50 µg/mL |  |
| Cc1ncc([N+](=O)[O-])n1CCn1cnc2ccccc21 | Non-toxic | > 50 µg/mL | > 50 µg/mL | > 50 µg/mL | > 50 µg/mL | 4.61 µM (≈ 1.25 µg/mL) | 0% | 50 µg/mL (≈ 184 µM) | > 50 µg/mL | 100% |
| Cc1ncc([N+](=O)[O-])n1CCOC(=O)CCn1ccnc1[N+](=O)[O-] | Non-toxic | > 50 µg/mL | 50 µg/mL (≈ 148 µM) | > 50 µg/mL | > 50 µg/mL | 9.25 µM (≈ 3.13 µg/mL) | 100% | > 50 µg/mL | > 50 µg/mL |  |
| Cc1ncc([N+](=O)[O-])n1CCOC(=O)CCn1c([N+](=O)[O-])cnc1C | Non-toxic | > 50 µg/mL | 50 µg/mL (≈ 142 µM) | > 50 µg/mL | > 50 µg/mL | 20.6 µM (≈ 7.26 µg/mL) | 88.24% | > 50 µg/mL | > 50 µg/mL |  |
| Cc1ncc([N+](=O)[O-])n1CCSC(=S)N1CCN(c2ccc([N+](=O)[O-])cc2)CC1 | Non-toxic | > 50 µg/mL | > 50 µg/mL | > 50 µg/mL | > 50 µg/mL | 2.87 µM (≈ 1.25 µg/mL) | 41.18% | > 50 µg/mL | > 50 µg/mL |  |
| Cc1ncc([N+](=O)[O-])n1CCOC(=O)CCn1ccnc1 | Non-toxic | > 50 µg/mL | 50 µg/mL (≈ 170 µM) | > 50 µg/mL | > 50 µg/mL | 10.7 µM (≈ 3.13 µg/mL) | 100% | > 50 µg/mL | > 50 µg/mL |  |
| CS(=O)(=O)[O-].Cc1ncc([N+](=O)[O-])n1CC[n+]1ccccc1 | Non-toxic | > 50 µg/mL | > 50 µg/mL | > 50 µg/mL | > 50 µg/mL | 9.53 µM | 85.09% | > 50 µg/mL | > 50 µg/mL |  |
| Cc1ncc([N+](=O)[O-])n1CCn1ccnc1 | Non-toxic | 25 µg/mL (≈ 113 µM) | > 50 µg/mL | > 50 µg/mL | > 50 µg/mL | 14.1 µM (≈ 3.13 µg/mL) | 92.36% | 50 µg/mL (≈ 226 µM) | > 50 µg/mL |  |
| C=CC(=O)OCCn1c([N+](=O)[O-])cnc1C | Non-toxic | > 50 µg/mL | 50 µg/mL (≈ 222 µM) | > 50 µg/mL | 50 µg/mL (≈ 222 µM) | 42.2 µM (≈ 9.51 µg/mL) | 70.59% | 50 µg/mL (≈ 222 µM) | > 50 µg/mL |  |
| Cc1ncc([N+](=O)[O-])n1CCOC(=O)CCn1nnc2ccccc21 | Non-toxic | > 50 µg/mL | 50 µg/mL (≈ 145 µM) | > 50 µg/mL | > 50 µg/mL | 27.6 µM (≈ 9.51 µg/mL) | 95.734% | > 50 µg/mL | > 50 µg/mL |  |
| Cc1ncc([N+](=O)[O-])n1CCOC(=O)CCn1cncn1 | Non-toxic | > 50 µg/mL | 50 µg/mL (≈ 170 µM) | > 50 µg/mL | > 50 µg/mL | 21.3 µM (≈ 6.26 µg/mL) | 100% | > 50 µg/mL | > 50 µg/mL |  |
| Cc1ncc([N+](=O)[O-])n1CCSC(=S)N1CCN(c2ncccn2)CC1 | Non-toxic | > 50 µg/mL | 50 µg/mL (≈ 127 µM) | > 50 µg/mL | > 50 µg/mL | 25.4 µM (≈ 10 µg/mL) | 94.12% | > 50 µg/mL | > 50 µg/mL |  |
| Cc1ncc([N+](=O)[O-])n1CCCl |  | > 50 µg/mL | > 50 µg/mL | > 50 µg/mL | 50 µg/mL (≈ 264 µM) | 6.6 µM (≈ 1.25 µg/mL) | 58.82% | 50 µg/mL (≈ 264 µM) | > 50 µg/mL |  |
| CC(=O)OCCn1c([N+](=O)[O-])cnc1C |  | > 50 µg/mL | > 50 µg/mL | > 50 µg/mL | > 50 µg/mL | 23.5 µM (≈ 5 µg/mL) | 82.35% | > 50 µg/mL | > 50 µg/mL |  |
| Cc1ncc([N+](=O)[O-])n1CCOC(=O)CCl |  | > 50 µg/mL | 25 µg/mL (≈ 101 µM) | > 50 µg/mL | > 50 µg/mL | 10.1 µM (≈ 2.5 µg/mL) | 98.37% | > 50 µg/mL | > 50 µg/mL |  |
| Cc1ncc([N+](=O)[O-])n1CCOC(=O)CCN1CCN(c2ccc([N+](=O)[O-])cc2)CC1 | Non-toxic | > 50 µg/mL | 50 µg/mL (≈ 116 µM) | > 50 µg/mL | > 50 µg/mL | 1.45 µM (≈ 0.627 µg/mL) | 82.35% | > 50 µg/mL | > 50 µg/mL |  |
| Cc1ncc([N+](=O)[O-])n1CCSC(=S)N1CCOCC1 | Non-toxic | > 50 µg/mL | 50 µg/mL (≈ 158 µM) | > 50 µg/mL | > 50 µg/mL | 1.98 µM (≈ 0.626 µg/mL) | 70.59% | 50 µg/mL (≈ 158 µM) | > 50 µg/mL |  |
| Cc1ncc([N+](=O)[O-])n1CCSC(=S)N1CCCCC1 | Non-toxic | > 50 µg/mL | 50 µg/mL (≈ 159 µM) | > 50 µg/mL | > 50 µg/mL | 1 µM (≈ 0.314 µg/mL) | 70.59% | 25 µg/mL (≈ 79.5 µM) | > 50 µg/mL |  |
| Cc1ncc([N+](=O)[O-])n1CCOC(=O)CCN(C)CCC(Oc1ccc(C(F)(F)F)cc1)c1ccccc1 (stereo not given) | Non-toxic | > 50 µg/mL | 50 µg/mL (≈ 93.5 µM) | > 50 µg/mL | > 50 µg/mL | 11.7 µM (≈ 6.25 µg/mL) | 0% | > 50 µg/mL | > 50 µg/mL | 100% |
| CCN(CC)C(=S)SCCn1c([N+](=O)[O-])cnc1C | Non-toxic | 50 µg/mL (≈ 165 µM) | 25 µg/mL (≈ 82.7 µM) | > 50 µg/mL | 50 µg/mL (≈ 165 µM) | 1.03 µM (≈ 0.311 µg/mL) | 100% | 25 µg/mL (≈ 82.7 µM) | > 50 µg/mL |  |
| Cc1ncc([N+](=O)[O-])n1CCSC(=S)N1CCN(C)CC1 | Non-toxic | > 50 µg/mL | 50 µg/mL (≈ 152 µM) | > 50 µg/mL | > 50 µg/mL | 7.6 µM (≈ 2.5 µg/mL) | 0% | 50 µg/mL (≈ 152 µM) | > 50 µg/mL | 100% |
| Cc1ncc([N+](=O)[O-])n1CCSC(=S)N1CCCC1.O=C(O)C(O)C(O)C(=O)O | Non-toxic | 50 µg/mL | 50 µg/mL | > 50 µg/mL | 50 µg/mL | 8.33 µM | 0% | 25 µg/mL | > 50 µg/mL | 100% |
| Cc1ncc([N+](=O)[O-])n1CCSC(=S)N(C)C.O=C(O)C(O)C(O)C(=O)O | Non-toxic | > 50 µg/mL | 50 µg/mL | > 50 µg/mL | > 50 µg/mL | 1.14 µM | 0% | > 50 µg/mL | > 50 µg/mL | 100% |
| COc1ccccc1N1CCN(C(=S)SCCn2c([N+](=O)[O-])cnc2C)CC1.O=C(O)C(O)C(O)C(=O)O | Non-toxic | > 50 µg/mL | 25 µg/mL | > 50 µg/mL | > 50 µg/mL | 5.94 µM | 0% | 50 µg/mL | > 50 µg/mL | 100% |
| Cc1ncc([N+](=O)[O-])n1CCSC(=S)N1CCN(c2ccccn2)CC1.O=C(O)C(O)C(O)C(=O)O | Non-toxic | > 50 µg/mL | 50 µg/mL | > 50 µg/mL | > 50 µg/mL | 6.38 µM | 0% | 50 µg/mL | > 50 µg/mL | 100% |
| OC(Cn1cncn1)(Cn1cncn1)c1ccc(F)cc1F [FLUCONAZOLE] | Non-toxic | 0.5 µg/mL (≈ 1.63 µM) | 1 µg/mL (≈ 3.27 µM) | 1 µg/mL (≈ 3.27 µM) | 1 µg/mL (≈ 3.27 µM) |  |  | 2 µg/mL (≈ 6.53 µM) | 2 µg/mL (≈ 6.53 µM) |  |
| Cc1ncc([N+](=O)[O-])n1CCOC(=S)[S-].[Na+] [METRONIDAZOLE XANTHATE] | Non-toxic | > 50 µg/mL | > 50 µg/mL | > 50 µg/mL | > 50 µg/mL | 112 µM | 90.24% | > 50 µg/mL | > 50 µg/mL |  |
| Cc1ncc([N+](=O)[O-])n1CCO [METRONIDAZOLE] | Non-toxic |  |  |  |  | 11.7 µM (≈ 2 µg/mL) | 100% |  |  |  |
| CCCCCCCCCc1ccc(OCCOCCOCCOCCOCCOCCOCCOCCOCCO)cc1 [NONOXYNOL 9] |  | > 50 µg/mL |  | 50 µg/mL (≈ 81.1 µM) |  | 60.8 µM (≈ 37.5 µg/mL) | 0% |  |  |  |
